From ChEMBL document CHEMBL1156877, “Discovery of 6-benzyloxyquinolines as c-Met selective kinase inhibitors” (Bioorg Med Chem Lett, 2010)
≈ marks a conversion by molar mass, not a printed value.

Experiments:
[1] = target: Macrophage-stimulating protein receptor (Homo sapiens, UniProt Q04912); assay: Inhibition of recombinant RON by TR-FRET assay
In short: (§1)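 Recombinant tyrosine kinase incubated with test compound and substrate peptide/ATP for 90 min at 30 °C; enzyme amount, ATP level, substrate and cation vary by kinase. Reaction stopped, then TR-FRET reagent with europium-labelled anti-phospho-substrate antibody added for 5 min at room temperature; substrate phosphorylation read as time-resolved fluorescence.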

[2] = target: Tyrosine-protein kinase ABL1 (Homo sapiens, UniProt P00519); assay: Inhibition of recombinant Abl by TR-FRET assay; in short: as §1
[3] = test system: CAPAN-1; assay: Cytotoxicity against human Capan1 cells after 96 hrs by WST8 assay; conditions: CAPAN-1, 96 h
[4] = test system: DU-145; assay: Cytotoxicity against human DU145 cells after 96 hrs by WST8 assay; conditions: DU-145, 96 h
[5] = test system: HUVEC; assay: Inhibition of HGF-induced proliferation of HUVEC after 96 hrs by WST8 assay; conditions: Homo sapiens
[6] = test system: PC-3; assay: Cytotoxicity against human PC3 cells after 96 hrs by WST8 assay; conditions: PC-3, 96 h
[7] = test system: MKN-28; assay: Cytotoxicity against human MKN28 cells after 96 hrs by WST8 assay; conditions: MKN-28, 96 h
[8] = test system: BXPC-3; assay: Cytotoxicity against human BxPC3 cells after 96 hrs by WST8 assay; conditions: BXPC-3, 96 h
[9] = target: Tyrosine-protein kinase Fyn (Homo sapiens, UniProt P06241); assay: Inhibition of recombinant Fyn by TR-FRET assay; in short: as §1
[10] = target: Tyrosine-protein kinase Yes (Homo sapiens, UniProt P07947); assay: Inhibition of recombinant YES by TR-FRET assay; in short: as §1
[11] = test system: T47D; assay: Cytotoxicity against human T47D cells after 96 hrs by WST8 assay
[12] = target: Ephrin type-A receptor 2 (Homo sapiens, UniProt P29317); assay: Inhibition of recombinant EphA2 by TR-FRET assay; in short: as §1
[13] = target: T1, Protein kinase C beta type (Homo sapiens, UniProt P05771); assay: Inhibition of recombinant PKCbeta1 by IMAP assay
In short: (§2)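 Recombinant enzyme mixed with test compound and substrate peptide/ATP solution, incubated 90 min at 30 °C; enzyme quantity, ATP, substrate and cation set per kinase. IMAP reagent then added for 5 min at room temperature, and peptide phosphorylation quantified by fluorescence polarization.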

[14] = test system: HUVEC; assay: Inhibition of ECGS-induced proliferation of HUVEC after 96 hrs by WST8 assay; conditions: Homo sapiens
[15] = test system: HUVEC; assay: Inhibition of VEGF-induced proliferation of HUVEC after 96 hrs by WST8 assay; conditions: Homo sapiens
[16] = test system: WiDr; assay: Cytotoxicity against human WiDr cells after 96 hrs by WST8 assay
[17] = Solubility in fasted state simulated intestinal fluid; assay type: physicochemical
[18] = target: Mast/stem cell growth factor receptor Kit (Homo sapiens, UniProt P10721); assay: Inhibition of recombinant Kit by TR-FRET assay; in short: as §1
[19] = target: Insulin receptor (Homo sapiens, UniProt P06213); assay: Inhibition of recombinant InsR by TR-FRET assay
[20] = test system: MDA-MB-231; assay: Cytotoxicity against human MDA-MB-231 cells after 96 hrs by WST8 assay; conditions: MDA-MB-231, 96 h
[21] = target: T2, Receptor-type tyrosine-protein kinase FLT3 (Homo sapiens, UniProt P36888); assay: Inhibition of recombinant Flt3 by TR-FRET assay; in short: as §1
T2 sequence (P36888 whole entry): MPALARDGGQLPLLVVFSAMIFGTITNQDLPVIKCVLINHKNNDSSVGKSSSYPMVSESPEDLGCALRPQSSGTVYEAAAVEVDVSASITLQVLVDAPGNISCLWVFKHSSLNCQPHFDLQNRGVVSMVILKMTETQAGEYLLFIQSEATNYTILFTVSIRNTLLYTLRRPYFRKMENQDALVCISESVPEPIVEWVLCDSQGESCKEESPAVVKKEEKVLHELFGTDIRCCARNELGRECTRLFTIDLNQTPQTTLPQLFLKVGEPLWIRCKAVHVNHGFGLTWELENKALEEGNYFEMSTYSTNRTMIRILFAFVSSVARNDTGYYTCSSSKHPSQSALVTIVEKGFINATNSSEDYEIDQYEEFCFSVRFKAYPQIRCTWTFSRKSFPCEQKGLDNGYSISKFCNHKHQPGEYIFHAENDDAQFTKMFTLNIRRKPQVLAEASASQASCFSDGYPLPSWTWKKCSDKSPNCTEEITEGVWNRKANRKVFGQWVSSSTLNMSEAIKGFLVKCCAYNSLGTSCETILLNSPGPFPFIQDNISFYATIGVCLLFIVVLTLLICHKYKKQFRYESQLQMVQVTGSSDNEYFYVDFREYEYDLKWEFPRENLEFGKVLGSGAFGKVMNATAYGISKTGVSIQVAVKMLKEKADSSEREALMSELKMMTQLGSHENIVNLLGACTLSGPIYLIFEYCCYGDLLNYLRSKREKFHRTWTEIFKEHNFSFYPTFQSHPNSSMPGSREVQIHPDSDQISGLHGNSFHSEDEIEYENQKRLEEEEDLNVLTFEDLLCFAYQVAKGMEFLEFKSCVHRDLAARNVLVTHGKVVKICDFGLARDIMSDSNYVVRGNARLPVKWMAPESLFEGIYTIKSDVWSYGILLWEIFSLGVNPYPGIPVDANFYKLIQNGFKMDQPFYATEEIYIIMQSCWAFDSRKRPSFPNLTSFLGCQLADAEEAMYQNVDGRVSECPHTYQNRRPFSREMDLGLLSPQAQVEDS

[22] = test system: HCT-116; assay: Cytotoxicity against human HCT116 cells after 96 hrs by WST8 assay; conditions: HCT-116, 96 h
[23] = Inhibition of recombinant PDGFR by TR-FRET assay; in short: as §1
[24] = target: Cyclin-dependent kinase 1 (Homo sapiens, UniProt P06493); assay: Inhibition of recombinant CDK1 by IMAP assay; in short: as §2
[25] = test system: MKN-45; assay: Cytotoxicity against human MKN45 cells after 96 hrs by WST8 assay; assay type: functional, cell-based; conditions: MKN-45, 96 h
In short: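 Tumour cells exposed to a range of compound concentrations for 96 h; cytotoxicity read with WST-8 cell counting kit.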

[26] = test system: NCI-H460; assay: Cytotoxicity against human NCI-H460 cells after 96 hrs by WST8 assay; conditions: NCI-H460, 96 h
[27] = target: Hepatocyte growth factor receptor (Homo sapiens, UniProt P08581); assay: Inhibition of recombinant c-Met by TR-FRET assay
[28] = target: Protein kinase C alpha type (Homo sapiens, UniProt P17252); assay: Inhibition of recombinant PKCalpha by IMAP assay; in short: as §2
[29] = test system: CWR22R; assay: Cytotoxicity against human 22Rv1 cells after 96 hrs by WST8 assay; conditions: 22Rv1, 96 h
[30] = test system: MCF7; assay: Cytotoxicity against human MCF7 cells after 96 hrs by WST8 assay; conditions: MCF7, 96 h
[31] = target: Leukocyte tyrosine kinase receptor (Homo sapiens, UniProt P29376); assay: Inhibition of recombinant LTK by TR-FRET assay; in short: as §1
[32] = target: T1, Protein kinase C beta type; assay: Inhibition of recombinant PKCbeta2 by IMAP assay; in short: as §2

T1 sequence (P05771 whole entry): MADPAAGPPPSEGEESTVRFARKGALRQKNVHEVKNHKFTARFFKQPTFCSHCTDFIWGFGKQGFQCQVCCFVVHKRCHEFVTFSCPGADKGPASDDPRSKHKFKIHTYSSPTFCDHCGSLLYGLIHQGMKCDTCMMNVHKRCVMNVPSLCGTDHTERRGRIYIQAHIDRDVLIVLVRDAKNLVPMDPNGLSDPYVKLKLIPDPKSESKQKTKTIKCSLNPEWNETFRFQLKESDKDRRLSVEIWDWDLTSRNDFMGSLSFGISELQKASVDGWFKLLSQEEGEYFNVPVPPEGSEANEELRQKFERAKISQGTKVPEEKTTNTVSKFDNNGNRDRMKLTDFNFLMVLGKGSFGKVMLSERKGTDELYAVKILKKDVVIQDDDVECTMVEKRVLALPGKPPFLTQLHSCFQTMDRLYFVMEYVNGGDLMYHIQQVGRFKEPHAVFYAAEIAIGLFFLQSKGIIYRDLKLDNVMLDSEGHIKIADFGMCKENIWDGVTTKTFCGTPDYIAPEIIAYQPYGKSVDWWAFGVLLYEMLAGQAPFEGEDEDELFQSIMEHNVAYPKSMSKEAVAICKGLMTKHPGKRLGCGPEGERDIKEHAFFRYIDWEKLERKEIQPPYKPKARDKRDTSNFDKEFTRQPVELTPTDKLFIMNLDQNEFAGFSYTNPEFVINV
Tyrosine-protein kinase ABL1, sequence (P00519 whole entry): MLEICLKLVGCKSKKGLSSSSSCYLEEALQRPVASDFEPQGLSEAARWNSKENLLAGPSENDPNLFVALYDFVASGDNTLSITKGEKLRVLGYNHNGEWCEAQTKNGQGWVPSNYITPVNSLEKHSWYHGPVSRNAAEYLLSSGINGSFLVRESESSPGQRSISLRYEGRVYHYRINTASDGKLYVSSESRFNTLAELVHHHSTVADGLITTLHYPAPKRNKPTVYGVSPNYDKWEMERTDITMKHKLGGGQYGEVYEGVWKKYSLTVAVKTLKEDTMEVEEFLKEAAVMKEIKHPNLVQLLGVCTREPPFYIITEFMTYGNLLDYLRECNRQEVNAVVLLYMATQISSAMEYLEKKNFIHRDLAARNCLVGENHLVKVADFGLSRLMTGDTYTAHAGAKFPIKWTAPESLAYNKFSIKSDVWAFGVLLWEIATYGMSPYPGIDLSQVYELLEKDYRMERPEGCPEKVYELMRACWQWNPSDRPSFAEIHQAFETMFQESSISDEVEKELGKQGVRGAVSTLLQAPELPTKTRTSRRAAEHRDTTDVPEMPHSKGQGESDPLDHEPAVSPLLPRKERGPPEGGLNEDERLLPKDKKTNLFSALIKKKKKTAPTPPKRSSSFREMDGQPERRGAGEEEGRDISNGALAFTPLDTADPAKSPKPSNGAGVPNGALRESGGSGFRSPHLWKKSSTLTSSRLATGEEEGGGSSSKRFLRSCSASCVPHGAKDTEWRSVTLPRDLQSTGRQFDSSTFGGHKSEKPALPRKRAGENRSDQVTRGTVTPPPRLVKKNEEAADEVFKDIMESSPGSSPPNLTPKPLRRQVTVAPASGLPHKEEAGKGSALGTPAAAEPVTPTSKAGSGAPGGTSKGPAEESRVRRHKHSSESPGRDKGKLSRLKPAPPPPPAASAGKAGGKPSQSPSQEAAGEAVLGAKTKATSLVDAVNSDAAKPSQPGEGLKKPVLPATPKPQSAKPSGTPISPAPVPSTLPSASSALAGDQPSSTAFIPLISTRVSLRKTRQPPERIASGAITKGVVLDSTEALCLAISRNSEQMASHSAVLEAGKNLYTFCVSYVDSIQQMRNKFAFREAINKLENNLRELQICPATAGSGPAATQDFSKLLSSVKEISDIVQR
Mast/stem cell growth factor receptor Kit, sequence (P10721 whole entry): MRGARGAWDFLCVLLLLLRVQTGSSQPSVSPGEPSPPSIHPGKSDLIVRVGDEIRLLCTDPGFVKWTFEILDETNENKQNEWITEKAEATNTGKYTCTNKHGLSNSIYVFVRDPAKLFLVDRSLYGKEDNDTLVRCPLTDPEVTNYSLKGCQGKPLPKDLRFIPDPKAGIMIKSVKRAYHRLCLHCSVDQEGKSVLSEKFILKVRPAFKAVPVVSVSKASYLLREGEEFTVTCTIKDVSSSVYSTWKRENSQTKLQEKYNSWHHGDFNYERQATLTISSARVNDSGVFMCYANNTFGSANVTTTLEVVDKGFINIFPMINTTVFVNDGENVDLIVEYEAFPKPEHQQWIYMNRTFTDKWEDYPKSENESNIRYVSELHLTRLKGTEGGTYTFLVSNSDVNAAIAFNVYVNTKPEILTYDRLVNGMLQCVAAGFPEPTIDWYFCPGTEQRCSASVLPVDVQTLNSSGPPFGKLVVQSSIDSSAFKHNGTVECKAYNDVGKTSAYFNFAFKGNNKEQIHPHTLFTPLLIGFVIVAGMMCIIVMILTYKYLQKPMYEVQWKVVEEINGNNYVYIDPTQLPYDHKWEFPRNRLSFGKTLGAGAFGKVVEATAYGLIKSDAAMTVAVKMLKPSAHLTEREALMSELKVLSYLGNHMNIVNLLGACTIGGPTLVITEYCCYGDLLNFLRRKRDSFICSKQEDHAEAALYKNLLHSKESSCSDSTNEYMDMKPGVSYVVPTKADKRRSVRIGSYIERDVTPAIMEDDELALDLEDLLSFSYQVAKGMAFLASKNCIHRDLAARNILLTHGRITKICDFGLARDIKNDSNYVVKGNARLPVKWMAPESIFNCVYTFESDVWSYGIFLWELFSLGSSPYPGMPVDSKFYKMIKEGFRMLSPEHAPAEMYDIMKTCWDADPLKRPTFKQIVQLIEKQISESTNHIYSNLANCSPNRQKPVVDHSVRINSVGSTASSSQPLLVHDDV
Macrophage-stimulating protein receptor, sequence (Q04912 25-304 limits assumed): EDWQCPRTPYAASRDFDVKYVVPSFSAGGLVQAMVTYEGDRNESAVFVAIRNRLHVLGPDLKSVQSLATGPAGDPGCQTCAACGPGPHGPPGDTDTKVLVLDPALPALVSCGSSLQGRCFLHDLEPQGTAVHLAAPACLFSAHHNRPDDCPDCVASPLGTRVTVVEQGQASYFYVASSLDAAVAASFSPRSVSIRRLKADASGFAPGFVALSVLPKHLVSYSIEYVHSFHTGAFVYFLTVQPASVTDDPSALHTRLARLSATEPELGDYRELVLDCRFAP
Macrophage-stimulating protein receptor, sequence (Q04912 310-1400 limits assumed): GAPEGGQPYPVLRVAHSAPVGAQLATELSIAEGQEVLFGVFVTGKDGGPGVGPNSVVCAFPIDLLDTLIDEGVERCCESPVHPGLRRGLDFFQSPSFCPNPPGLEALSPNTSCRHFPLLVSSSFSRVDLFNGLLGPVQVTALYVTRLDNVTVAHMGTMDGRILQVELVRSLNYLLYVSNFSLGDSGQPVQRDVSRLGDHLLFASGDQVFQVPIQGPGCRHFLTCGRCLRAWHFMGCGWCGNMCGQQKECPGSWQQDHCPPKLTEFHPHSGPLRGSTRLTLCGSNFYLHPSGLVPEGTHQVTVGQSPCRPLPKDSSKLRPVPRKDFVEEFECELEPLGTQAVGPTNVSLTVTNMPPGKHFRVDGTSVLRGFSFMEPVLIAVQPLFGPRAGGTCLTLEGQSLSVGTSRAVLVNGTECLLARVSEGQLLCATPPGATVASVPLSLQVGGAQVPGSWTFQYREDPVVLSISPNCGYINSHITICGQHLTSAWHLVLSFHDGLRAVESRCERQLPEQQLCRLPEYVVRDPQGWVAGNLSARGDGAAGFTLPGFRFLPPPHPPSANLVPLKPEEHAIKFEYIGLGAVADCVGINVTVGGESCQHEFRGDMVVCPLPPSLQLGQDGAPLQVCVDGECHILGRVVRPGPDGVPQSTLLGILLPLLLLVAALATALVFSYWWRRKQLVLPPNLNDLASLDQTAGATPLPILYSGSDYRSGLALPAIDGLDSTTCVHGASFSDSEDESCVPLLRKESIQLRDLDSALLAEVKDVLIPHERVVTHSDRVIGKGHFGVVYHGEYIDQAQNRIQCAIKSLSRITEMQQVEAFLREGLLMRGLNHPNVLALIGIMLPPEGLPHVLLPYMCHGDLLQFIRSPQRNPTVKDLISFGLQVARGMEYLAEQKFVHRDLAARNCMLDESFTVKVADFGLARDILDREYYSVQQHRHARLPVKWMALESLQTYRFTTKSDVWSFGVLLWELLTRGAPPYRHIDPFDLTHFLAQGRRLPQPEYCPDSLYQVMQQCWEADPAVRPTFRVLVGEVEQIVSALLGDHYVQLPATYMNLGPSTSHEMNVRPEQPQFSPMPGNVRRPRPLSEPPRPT
Leukocyte tyrosine kinase receptor, sequence (P29376 whole entry): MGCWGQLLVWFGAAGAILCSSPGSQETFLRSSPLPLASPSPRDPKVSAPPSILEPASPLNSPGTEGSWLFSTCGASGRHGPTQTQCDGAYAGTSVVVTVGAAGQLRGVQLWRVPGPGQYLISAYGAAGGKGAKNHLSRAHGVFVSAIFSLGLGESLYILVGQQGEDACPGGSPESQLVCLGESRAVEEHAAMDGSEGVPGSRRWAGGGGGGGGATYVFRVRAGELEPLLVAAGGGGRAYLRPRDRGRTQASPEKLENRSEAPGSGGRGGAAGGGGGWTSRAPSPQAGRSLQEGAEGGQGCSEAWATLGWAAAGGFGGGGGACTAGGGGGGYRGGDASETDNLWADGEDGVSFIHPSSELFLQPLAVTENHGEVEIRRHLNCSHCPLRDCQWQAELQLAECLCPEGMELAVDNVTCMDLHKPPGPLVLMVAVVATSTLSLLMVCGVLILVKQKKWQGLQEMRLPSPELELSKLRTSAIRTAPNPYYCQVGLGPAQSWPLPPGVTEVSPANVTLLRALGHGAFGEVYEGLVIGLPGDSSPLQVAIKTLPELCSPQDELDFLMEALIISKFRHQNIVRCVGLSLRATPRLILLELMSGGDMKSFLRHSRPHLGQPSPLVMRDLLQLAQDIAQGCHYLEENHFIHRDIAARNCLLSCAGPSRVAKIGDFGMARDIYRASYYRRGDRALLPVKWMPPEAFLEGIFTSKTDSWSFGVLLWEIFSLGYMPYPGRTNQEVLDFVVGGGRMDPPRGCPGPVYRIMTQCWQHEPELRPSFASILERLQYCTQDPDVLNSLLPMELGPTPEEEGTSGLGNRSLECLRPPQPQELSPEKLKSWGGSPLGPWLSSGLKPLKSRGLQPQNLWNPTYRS

With C[C@@H](Oc1ccc2ncc(C3CC3C(N)=O)cc2c1)c1c(Cl)ccc(F)c1Cl (some centres not stated) the IC50 [1] was 0.23 µM, the IC50 [2] was over 50 µM and the IC50 [3] was over 1 µM. For the same compound, the IC50 [4] was over 1 µM, the IC50 [5] was 0.3 µM and the IC50 [6] was over 1 µM. It also gave an IC50 [7] of over 1 µM, an IC50 [8] of over 1 µM and an IC50 [9] of 25 µM. For the same compound, the IC50 [10] was over 50 µM, the IC50 [11] was over 1 µM and the IC50 [12] was 5.2 µM. It also gave an IC50 [13] of over 50 µM, an IC50 [14] of 9.9 µM and an IC50 [15] of 6.7 µM. For the same compound, the IC50 [16] was over 1 µM, the solubility [17] was 345 µg/mL (≈ 823 µM) and the IC50 [18] was 41 µM. For the same compound, the IC50 [19] was over 50 µM, the IC50 [20] was over 1 µM and the IC50 [21] was 15 µM. The IC50 [22] was over 1 µM, the IC50 [23] was over 50 µM and the IC50 [24] was over 50 µM. The IC50 [25] was 0.093 µM, the IC50 [26] was over 1 µM and the IC50 [27] was 0.0093 µM. It also gave an IC50 [28] of over 50 µM, an IC50 [29] of over 1 µM and an IC50 [30] of over 1 µM. For the same compound, the IC50 [31] was 10 µM and the IC50 [32] was over 50 µM.
